Data taken from ChEMBL document CHEMBL3352515, “Design, synthesis, antiviral and cytostatic activity of ω-(1H-1,2,3-triazol-1-yl)(polyhydroxy)alkylphosphonates as acyclic nucleotide analogues” (Bioorg Med Chem, 2014).
Active and inactive are the calls of the source. No cut-off for these calls is given here.

Assays:
CCRF-CEM = experiment: Cytostatic activity against human CEM cells assessed as inhibition of proliferation after 72 hrs by Coulter cell counting method; format: functional, cell-based
In short: (§1)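 (5–7.5) × 10⁴ tumor cells per well were exposed to test compound at 37 °C in humidified CO₂. Incubation ran 48 h for L1210 and 72 h for CEM and HeLa. Cells were then counted in a Coulter counter. IC₅₀ is the concentration that inhibits cell proliferation by 50%.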

L1210 = experiment: Cytostatic activity against mouse L1210 cells assessed as inhibition of proliferation after 48 hrs by Coulter cell counting method; format: functional, cell-based; details: L1210, 48 h; in short: as §1
HeLa = experiment: Cytostatic activity against human HeLa cells assessed as inhibition of proliferation after 72 hrs by Coulter cell counting method; format: functional, cell-based; in short: as §1
[1] = test system: Respiratory syncytial virus; experiment: Antiviral activity against Respiratory syncytial virus infected in HeLa cells assessed as inhibition of virus-induced cytopathogenicity; format: functional, organism-based
In short: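 Confluent host-cell monolayers in 96-well plates were inoculated with 100 CCID₅₀ of virus while exposed to a range of test compound concentrations. Cytopathic effect was scored once it was complete in untreated infected controls. EC₅₀ is the concentration that reduces virus-induced cytopathogenicity by 50%.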

[2] = test system: Vesicular stomatitis virus; experiment: Antiviral activity against Vesicular stomatitis virus infected in HeLa cells assessed as inhibition of virus-induced cytopathogenicity; format: functional, organism-based
In short: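 HeLa cell monolayers (confluent) were infected with 100 CCID50 of VSV in the presence of serial compound concentrations. Viral cytopathicity was read when complete in untreated infected controls. EC50 is the concentration that reduced virus-induced cytopathogenicity by 50%.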

Human alphaherpesvirus 3 = experiment: Antiviral activity against Thymidine kinase-positive Varicella-zoster virus Oka infected in HEL assessed as reduction in virus plaque formation; format: functional, organism-based; details: Human alphaherpesvirus 3, strain Oka vaccine
In short: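 Confluent HEL fibroblast cultures were inoculated with 20 PFU of VZV together with varying compound concentrations. Plaque formation was recorded once complete in untreated infected controls. EC50 is the concentration that reduced viral plaque formation by 50%.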

In the case of CC(=O)c1cn(Cc2cn(C[C@H](OCc3ccccc3)[C@H](O)P(=O)(OCc3ccccc3)OCc3ccccc3)nn2)c2ccccc12, the IC50 (CCRF-CEM) is reported as 16 µM, the IC50 (L1210) is reported as 15 µM and the IC50 (HeLa) is reported as 13 µM.
CC(=O)Nc1ccn(Cc2cn(C[C@H](OCc3ccccc3)[C@H](O)P(=O)(OCc3ccccc3)OCc3ccccc3)nn2)c(=O)n1 gave an IC50 (CCRF-CEM) of 82 µM, an IC50 (L1210) of 96 µM and an IC50 (HeLa) of 160 µM.
For Cn1cnc2c1c(=O)n(Cc1cn(C[C@@H]3OC(C)(C)O[C@H]3[C@@H](O)P(=O)(OCc3ccccc3)OCc3ccccc3)nn1)c(=O)n2C, the IC50 (CCRF-CEM) was 142 µM, the IC50 (L1210) was 145 µM and the IC50 (HeLa) was over 200 µM.
Cc1cn(Cc2cn(C[C@H]3OC(C)(C)O[C@H]3[C@@H](O)P(=O)(OCc3ccccc3)OCc3ccccc3)nn2)c(=O)[nH]c1=O gave an IC50 (CCRF-CEM) of over 200 µM, an IC50 (L1210) of 122 µM and an IC50 (HeLa) of over 200 µM.
Compound CC(=O)c1cn(Cc2cn(C[C@H](OCc3ccccc3)[C@@H](O)P(=O)(OCc3ccccc3)OCc3ccccc3)nn2)c2ccccc12 has an IC50 (CCRF-CEM) of over 200 µM, an IC50 (L1210) of over 200 µM and an IC50 (HeLa) of over 200 µM.
In the case of O=C(c1ccccc1)n1c(=O)c2ccccc2n(Cc2cn(C[C@H](OCc3ccccc3)[C@@H](O)P(=O)(OCc3ccccc3)OCc3ccccc3)nn2)c1=O, the IC50 (CCRF-CEM) is reported as 4.7 µM, the inhibition [1] is reported as “inactive” and the inhibition [2] is reported as “inactive”. The IC50 (L1210) was 4.1 µM and the IC50 (HeLa) was 7.1 µM.
Cn1c(=O)c2c(ncn2Cc2cn(C[C@H]3OC(C)(C)O[C@H]3[C@@H](O)P(=O)(OCc3ccccc3)OCc3ccccc3)nn2)n(C)c1=O showed an IC50 (CCRF-CEM) of over 200 µM, an IC50 (L1210) of over 200 µM and an IC50 (HeLa) of over 200 µM.
In the case of Cc1cn(Cc2cn(C[C@H](OCc3ccccc3)[C@H](O)P(=O)(OCc3ccccc3)OCc3ccccc3)nn2)c(=O)[nH]c1=O, the IC50 (CCRF-CEM) is reported as 83 µM, the IC50 (L1210) is reported as 85 µM and the IC50 (HeLa) is reported as 64 µM.
In the case of Cn1cnc2c1c(=O)n(Cc1cn(C[C@H](OCc3ccccc3)[C@H](O)P(=O)(OCc3ccccc3)OCc3ccccc3)nn1)c(=O)n2C, the IC50 (CCRF-CEM) is reported as 68 µM, the IC50 (L1210) is reported as 58 µM and the IC50 (HeLa) is reported as 76 µM.
CC1(C)O[C@@H]([C@@H](O)P(=O)(OCc2ccccc2)OCc2ccccc2)[C@H](Cn2cc(Cn3cnc4c(N)ncnc43)nn2)O1 was tested, and the IC50 (CCRF-CEM) was over 200 µM and the IC50 (L1210) was over 200 µM.
In the case of Cn1c(=O)c2c(ncn2Cc2cn(C[C@H](OCc3ccccc3)[C@H](O)P(=O)(OCc3ccccc3)OCc3ccccc3)nn2)n(C)c1=O, the IC50 (CCRF-CEM) is reported as 72 µM, the IC50 (L1210) is reported as 56 µM and the IC50 (HeLa) is reported as 83 µM.
With Cn1cnc2c1c(=O)n(Cc1cn(C[C@H]3OC(C)(C)O[C@H]3[C@@H](O)P(=O)(OCc3ccccc3)OCc3ccccc3)nn1)c(=O)n2C the IC50 (CCRF-CEM) was 115 µM, the IC50 (L1210) was 86 µM and the IC50 (HeLa) was over 200 µM.
CC1(C)O[C@@H]([C@@H](O)P(=O)(OCc2ccccc2)OCc2ccccc2)[C@H](Cn2cc(Cn3ccc(=O)[nH]c3=O)nn2)O1 gave an IC50 (CCRF-CEM) of over 200 µM, an IC50 (L1210) of over 200 µM and an IC50 (HeLa) of 118 µM.
NC(=O)c1ncn([C@@H]2O[C@H](CO)[C@@H](O)[C@H]2O)n1 [RIBAVIRIN] was tested, and the EC50 [2] was 17 µM.
O=C(c1ccccc1)n1c(=O)ccn(Cc2cn(C[C@H](OCc3ccccc3)[C@@H](O)P(=O)(OCc3ccccc3)OCc3ccccc3)nn2)c1=O showed an IC50 (CCRF-CEM) of 21 µM, an EC50 ([1]; human respiratory syncytial virus) of 12 µM and an EC50 [2] of 9 µM. It also gave an IC50 (L1210) of 26 µM and an IC50 (HeLa) of 76 µM.
With O=C(c1ccccc1)n1c(=O)ccn(Cc2cn(C[C@H](O)[C@@H](O)P(=O)(O)O)nn2)c1=O the IC50 (CCRF-CEM) was over 200 µM, the IC50 (L1210) was over 200 µM and the IC50 (HeLa) was over 200 µM.
O=c1ccccn1Cc1cn(C[C@H](OCc2ccccc2)[C@H](O)P(=O)(OCc2ccccc2)OCc2ccccc2)nn1 was tested, and the IC50 (CCRF-CEM) was 101 µM, the IC50 (L1210) was 76 µM and the IC50 (HeLa) was 28 µM.
In the case of Cn1c(=O)c2c(nc(Cl)n2Cc2cn(C[C@H]3OC(C)(C)O[C@H]3[C@@H](O)P(=O)(OCc3ccccc3)OCc3ccccc3)nn2)n(C)c1=O, the IC50 (CCRF-CEM) is reported as 51 µM, the IC50 (L1210) is reported as 58 µM and the EC50 (Human alphaherpesvirus 3) is reported as 55.7 µM. The IC50 (HeLa) was 85 µM.
Compound Cc1cn(Cc2cn(C[C@@H]3OC(C)(C)O[C@H]3[C@@H](O)P(=O)(OCc3ccccc3)OCc3ccccc3)nn2)c(=O)[nH]c1=O has an IC50 (CCRF-CEM) of over 200 µM, an IC50 (L1210) of 139 µM and an IC50 (HeLa) of 107 µM.
CC1(C)O[C@@H]([C@@H](O)P(=O)(OCc2ccccc2)OCc2ccccc2)[C@@H](Cn2cc(Cn3ccc(=O)[nH]c3=O)nn2)O1 was tested, and the IC50 (CCRF-CEM) was over 200 µM, the IC50 (L1210) was over 200 µM and the IC50 (HeLa) was over 200 µM.
